According to publication PMC6764274 (Chemical Science, 2019):
Read-outs that look alike come from different tables or passages of the source.

Key:
HMLER-shEcad cells [1] = experiment: MTT cytotoxicity assay, breast CSC-enriched cells; assay type: cell-based; details: read-out: HMLER-shEcad IC50/nM
HMLER cells = experiment: MTT cytotoxicity assay, bulk breast cancer cells; assay type: cell-based; details: read-out: HMLER IC50/nM
[2] = test system: HMLER-shEcad mammospheres; details: cited from earlier work
HMLER-shEcad cells [3] = details: read-out: HMLER-shEcad IC50/nM; 72 h incubation; cited from earlier work
MCF10A spheroids [4] = experiment: Non-tumorigenic spheroid viability; assay type: cell-based; details: Homo sapiens, MCF-10A, read-out: IC50, MCF10A spheroid viability
[5] = test system: HMLER-shEcad mammospheres; experiment: Mammosphere formation inhibition; assay type: cell-based; details: IC20 value for 5 days
How it was run: (§1)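 HMLER-shEcad or MCF10A cells were grown as mammospheres/spheroids with test compound at its IC20 for 5 days. Spheres were assessed by inverted microscope with bright-field imaging (×20), and formation was quantified against untreated cells. SD, Student t-test.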

MCF10A spheroids [6] = experiment: Non-tumorigenic spheroid formation inhibition; assay type: cell-based; details: IC20 value for 5 days
How it was run: as §1

[7] = 72 h incubation, mean of three independent experiments ± SD

## Cc1cnc2c(ccc3c(C)c(C)cnc32)c1C [3,4,7,8-Tetramethyl-1,10-phenanthroline]
HMLER-shEcad cells [1]; 72 h
  IC50: 720 ± 84 nM
HMLER cells; 72 h
  IC50: 785 ± 10 nM

## N.N.[Cl][Pt][Cl] [Cisplatin]
HMLER-shEcad cells [1]; [7]
  IC50: 5640 ± 304 nM
HMLER cells; [7]
  IC50: 2565 ± 21 nM

## O=C(O)Cc1ccccc1Nc1c(Cl)cccc1Cl [Diclofenac]
[2]
  effect on number or size of HMLER-shEcad mammospheres formed: does not significantly affect

## Cc1cnc2c(ccc3c(C)c(C)cnc32)c1C.[Cl][Mn][Cl] [Mn(3,4,7,8-tetramethyl-1,10-phenanthroline)Cl2]
HMLER-shEcad cells [1]; [7]
  IC50: 170 ± 14 nM
HMLER cells; [7]
  IC50: 163 ± 21 nM

## [Cl][Mn][Cl] [MnCl2·4H2O]
HMLER-shEcad cells [1]; [7]
  IC50: 7760 ± 318 nM

## CC[C@@H](C(=O)[C@@H](C)[C@@H](O)[C@H](C)[C@@H]1O[C@@H]([C@@H](CC)C(=O)O)CC[C@@H]1C)[C@H]1O[C@]2(C=C[C@@H](O)[C@]3(CC[C@@](C)([C@H]4CC[C@](O)(CC)[C@H](C)O4)O3)O2)[C@H](C)C[C@@H]1C [Salinomycin]
HMLER-shEcad cells [3]
  IC50: 4200 ± 400 nM
MCF10A spheroids [4]
  IC50: 14.9 ± 0.5 µM
[5]
  decrease in number of HMLER-shEcad mammospheres formed compared to the untreated control: 53%
MCF10A spheroids [6]
  decrease in number of MCF10A spheroids formed: 40%
